Here are results for 2 molecules from PMC12757722 (Molecular Cancer Therapeutics, 2025).

Experiment [1] addresses T1, K-Ras (G12C) (Homo sapiens, UniProt P01116, G12C). As to the kind of experiment: MST binding of labeled nucleotide.
Experiment [2] concerns K-Ras. As to conditions: Goebel and colleagues; cited from earlier work.
Experiment [3] has as its target T2, K-Ras (WT) (Homo sapiens, UniProt P01116). As to the kind of experiment: MST binding of labeled nucleotide.
The target of experiment [4] is T2, K-Ras (WT). As to the kind of experiment: SPA with [32P]GTP. The format is binding. In outline:
(§1)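 Saturation binding used [32P]GTP (3,000 Ci/mmol) at 2.5 nmol/L–10 µmol/L, with nonspecific signal defined by 800 mmol/L imidazole. Counts were converted to pmol, and Kd and Bmax fitted from bound versus free GTP. Three independent experiments, technical triplicates.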

Experiment [5] concerns the target T3, K-Ras (G12D) (Homo sapiens, UniProt P01116, G12D). As to the kind of experiment: MST binding of labeled nucleotide. As to conditions: read-out: MST GTP Kd.
For experiment [6], the target named is T2, K-Ras (WT). As to the kind of experiment: Filtration binding assay with α-[32P]GTP. In outline:
(§2)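 Nucleotide-free His10-tagged K-Ras (residues 2–185) was expressed in E. coli and purified by Ni affinity and SEC. Varying protein amounts were incubated with α-[32P]GTP (2,594 Ci/mmol; 2.88 nmol/L final) for 5 min at 23°C in 100 µL. Samples were filtered through 0.45-µm MCE membranes, washed with ice-cold GTP-free assay buffer, and dried filters counted for dpm. Kd came from saturation binding and kon from a time course.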

Experiment [7] has as its target T4, K-Ras (Q61H) (Homo sapiens, UniProt P01116, Q61H). As to the kind of experiment: SPA with [32P]GTP. It counts as binding. In short, it runs like this: as §1
The subject of experiment [8] is H-Ras. As to conditions: Feuerstein and colleagues; cited from earlier work.
The target in experiment [9] is T1, K-Ras (G12C). As to the kind of experiment: SPA with [32P]GTP. It counts as binding. In short, it runs like this:
as §1

Experiment [10] addresses T5, Rho-A (Homo sapiens, UniProt P61586). As to the kind of experiment: SPA with [32P]GTP. The format is binding. In outline:
as §1

The target in experiment [11] is T4, K-Ras (Q61H). As to the kind of experiment: MST binding of labeled nucleotide. As to conditions: read-out: MST GTP Kd.
For experiment [12], the target named is T6, Rac-1 (Homo sapiens, UniProt P63000). Description: SPA with [32P]GTP. The format is binding. In outline: as §1
Experiment [13] deals with T6, Rac-1. As to the kind of experiment: MST binding of labeled nucleotide. As to conditions: read-out: MST GTP Kd.
In experiment [14] the target is T5, Rho-A. As to the kind of experiment: MST binding of labeled nucleotide. As to conditions: read-out: MST GTP Kd.
In experiment [15] the target is T3, K-Ras (G12D). As to the kind of experiment: SPA with [32P]GTP. It counts as binding. In outline:
as §1

The target in experiment [16] is T3, K-Ras (G12D). As to the kind of experiment: Filtration binding assay with α-[32P]GTP. In short, it runs like this: as §2

Broadly, the koff is the first-order rate constant of dissociation. One may read the kon as a measure of how fast the partners come together.

T5 sequence (P61586 2-181): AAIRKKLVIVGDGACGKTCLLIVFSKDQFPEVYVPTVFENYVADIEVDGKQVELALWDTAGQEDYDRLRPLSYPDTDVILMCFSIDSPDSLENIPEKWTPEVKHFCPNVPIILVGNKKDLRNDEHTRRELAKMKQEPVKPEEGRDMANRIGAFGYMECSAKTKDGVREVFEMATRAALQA

Take `Nc1nc2c(ncn2[C@@H]2O[C@H](COP(=O)(O)OP(=O)(O)O)[C@@H](O)[C@H]2O)c(=O)[nH]1` [GDP]: the Kd in experiment [1] (read-out: MST GDP Kd) turned out to be 360 ± 34 nM. Besides, in experiment [2], the koff is 1.1e-05 s⁻¹ and the kon was 4.22e+06 M⁻¹ s⁻¹. In addition, in experiment [3] (read-out: MST GDP Kd), the Kd amounted to 394 ± 54 nM.

`Nc1nc2c(ncn2[C@@H]2O[C@H](COP(=O)(O)OP(=O)(O)OP(=O)(O)O)[C@@H](O)[C@H]2O)c(=O)[nH]1` [GTP]: the “SPA Bmax (mol:mol)” value in experiment [4] (K-Ras (WT), molar binding stoichiometry of GTP to protein) is reported as 1.00 ± 0.01 mol:mol; in experiment [7], 0.96 ± 0.02 mol:mol; in experiment [9] it was 0.94 ± 0.02 mol:mol; in [10], 1.02 ± 0.02 mol:mol; in experiment [12], 1.03 ± 0.02 mol:mol; in [15], 0.97 ± 0.01 mol:mol. Further, the “kon by SPA” value in experiment [4] (WT K-Ras) stood at 3.22e+08 M⁻¹ s⁻¹. Also, the Kd in experiment [4] (read-out: SPA GTP Kd, K-Ras (WT)) turned out to be 246 ± 19 nM; in experiment [5], 244 ± 12 nM; in experiment [6] (read-out: Filtration assay GTP Kd, K-Ras (WT), 23°C), 228 ± 26 nM; in [9] (read-out: SPA GTP Kd) it was 359 ± 35 nM; in experiment [10] (read-out: SPA GTP Kd) it was 129 ± 12 nM; in experiment [11], 157 ± 21 nM. In addition, the Kd in experiment [12] (read-out: SPA GTP Kd) was 151 ± 14 nM; in experiment [13], 166 ± 10 nM; in [14], 130 ± 5 nM; in [15] (read-out: SPA GTP Kd), 280 ± 19 nM; in experiment [1] (read-out: MST GTP Kd), 207 ± 46 nM; in experiment [16] (read-out: Filtration assay GTP Kd, K-Ras (G12D), 23°C), 345 ± 25 nM. Also, the Kd in experiment [3] (read-out: MST GTP Kd, 23°C) was 463 ± 23 nM. Also, the “Filtration assay Bmax (mol:mol)” value in [6] (K-Ras (WT)) is listed as 0.93 ± 0.03 mol:mol; in experiment [16] (K-Ras (G12D)) it was 0.95 ± 0.02 mol:mol. In addition, the “kon by filtration binding assay” value is 2.13e+08 M⁻¹ s⁻¹ in experiment [6] (K-Ras, time course study) and 2.49e+08 M⁻¹ s⁻¹ in experiment [16] (G12D K-Ras mutant, time course study). Moreover, the koff in experiment [8] is 8e-05 s⁻¹. Also, in [8], the kon was 2.9e+06 M⁻¹ s⁻¹.
